Data taken from the RNAGym collection of RNA variant scans (doi:10.1126/science.aae0568).
This sample holds only a part of the variants without activity.

B1: tRNA (parent)
chain: GUUCCGUUGGCGUAAUGGUAACGCGUCUCCCUCCUAAGGAGAAGACUGCGGGUUCGAGUCCCGUACGGAACG

Variants of: B1
Assay: yeast fitness relative to wild type (ratio to wild type); higher = fitter; tRNA-Arg(CCU), competitive growth, 37 C, YPD
Procedure, shortened: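 Amplicons of the tRNA-Arg(CCU) gene were sequenced, 100-nucleotide paired-end, from the start population and from each end population of a pooled yeast competition. The competition, in six parallel replicates, lasted 24 hours in YPD at 37°C. Fitness relative to wild type was calculated from changes in genotype frequencies. Genotypes had to have ≥ 100 starting reads, and estimates < 0.5 were set to 0.5.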
In the case of GUUCCGUUGGCGUAAUGGUAGCGCGUCUCCCUCCUACGGAGAAGACUGCGGGUUCGAGUCCCGUUCGCAACG [A21G A37C A65U G68C], the yeast fitness is reported as ≤ 0.5.
GUUCCGUUGGCGUAAUGGUACCGCGUCUCCCUCCUAAGGAGAAGACUGCGGGUGGGAGUCCCGUACGGAACG [A21C U54G C55G] showed a yeast fitness of 0.585.
GUUCCGUUGGCGUAAUGGUAGCGCGUCUCCCUCCUAAGGAGCAGACUGCGGGUUCGAGUCCCGUACAGAACG [A21G A42C G67A] showed a yeast fitness of 0.662.
With GUUCCGUUGGCGUAAUGGUAGCGCGUCUCCCUCCUAAGGAGUAGACUGCGGGUUCGAGUCCCGUAUGGAACG [A21G A42U C66U] the yeast fitness was 0.56.
With GUUCCGUUGGCGUAAUGGUACCGCGGCUCCCUCCAAAGGUGAAGACUGCGGGUUCGAGUCCCGUACGGAACG [A21C U26G U35A A40U] the yeast fitness was ≤ 0.5.
In the case of GUUCCGUUGGCGUAAUGGUAGCGCGUCUCCCUCCUGACGAGAAGACUGCGGGUUCGAGUCCGGUACGGAACG [A21G A36G G38C C62G], the yeast fitness is reported as ≤ 0.5.
In the case of GUUCCGUUGGCGUAAUGGUAGCGCGUCUCCCUCCUAAGGCGCAGACUGCGGGUUCGAGUCCCGUAAGGAACG [A21G A40C A42C C66A], the yeast fitness is reported as ≤ 0.5.
GUUCCGUUGGCGUAAUGGUAGCGCGUCUCCCUCCUAAGGCGUAGAUUGUGAGUUCGAGUCCCGUCCGGAACG [A21G A40C A42U C46U C49U G51A A65C] showed a yeast fitness of 0.732.
With GUUCCGUUGGCGUAAUGGUAGCGCGUCUCCCUCCUGAGGAGAAGACUGCGAGUUCGAGUCCCGUACGGCACG [A21G A36G G51A A69C] the yeast fitness was ≤ 0.5.
GUUCCGUUGGCGUAAUGGUACCGCGUCUCCCUCCUAAGGAGAAGACAGCGGGUUCGAGUUCCGUACCGUACG [A21C U47A C60U G67C A69U] gave a yeast fitness of 0.574.
Work on GUUCCGUUGGCGUAAUGGUACCGCGUCUCCCUCCUAAGGAGAAGACUGCGGGUUCGAGUCCCGCACGGAACG [A21C U64C] yielded a yeast fitness of 0.835.
For GUUCCGUUGGCGUAAUGGUAGCGCGUCUCCCUCCUACAGAGAAGACUGCGGGUUCGAGUCCCGUUCGCAACG [A21G A37C G38A A65U G68C], the yeast fitness was ≤ 0.5.
Variant GUUCCGUUGGCGUAAUGGUACCGCGUCUCCCCCCUAAGGAGAAGAUUGCGGGUUCGAGUCCCGUACGGAACG [A21C U32C C46U] has a yeast fitness of 0.849.
Variant GUUCCGUUGGCGUAAUGGUACCGCGUCUCCCUCCCAAGGAGAAGACUGCGGGUUCGAGUCCCGUGCGGAACG [A21C U35C A65G] has a yeast fitness of 0.583.
Variant GUUCCGUUGGCGUAAUGGUAGCGCGUCUCCCUCCUAAGGAGUAGACUGCGGGUUCGAGUCCCGUACGCAACG [A21G A42U G68C] has a yeast fitness of 0.539.
For GUUCCGUUGGCGUAAUGGUACCGCGACUCCCUCCUAAGGAGAAGAUUGCGGGUUUGAGUCCCGUACGGAACG [A21C U26A C46U C55U], the yeast fitness was 0.608.
In the case of GUUCCGUUGGCGUAAUGGUAGCGCGUCUCCCUCCUAAGGAGUAGACUGCGGGUUCGUGUCCUGUACGGAACG [A21G A42U A57U C62U], the yeast fitness is reported as ≤ 0.5.
Work on GUUCCGUUGGCGUAAUGGUAGCGCGUCUCCCUCCUAAGGAGACGACUGCGGGUUCGAGUCCCGUACGGAACG [A21G A43C] yielded a yeast fitness of 0.966.
Work on GUUCCGUUGGCGUAAUGGUAGCGCGUCUCCCUCCUAAGGAGAGGACUGCGGGUUCGAGUCCCGUACGGAACG [A21G A43G] yielded a yeast fitness of 1.04.
GUUCCGUUGGCGUAAUGGUACCGCGUCUCCCCCCUAAGGAGAAGAUUGCGGGUUCGAGUCCCGUAUGGAACG [A21C U32C C46U C66U] showed a yeast fitness of 0.585.
For GUUCCGUUGGCGUAAUGGUACCGCGUCUCCCUCCAAAGGAGAAGACUGCCGGUUCGAGUCCCGUACGGCACG [A21C U35A G50C A69C], the yeast fitness was ≤ 0.5.
For GUUCCGUUGGCGUAAUGGUACCGCGUCUCCCUCCAAAGGAGAAGACUGCGGGUUCGAGUCCCGUACGGAACG [A21C U35A], the yeast fitness was 0.601.
Variant GUUCCGUUGGCGUAAUGGUAGCGCGUCUCCCUCCUAAGGAGACGACUGCGGGUUCGAGUCCCGUACGGAUCG [A21G A43C A70U] has a yeast fitness of 0.712.
For GUUCCGUUGGCGUAAUGGUAGCGCGUCUCCCUCCUAAGGAGUAGACUGUGGGUUCGAGUCCCGUACAGAACG [A21G A42U C49U G67A], the yeast fitness was ≤ 0.5.
For GUUCCGUUGGCGUAAUGGUACCGCGUCACCCUCCUAAGGAGAAGACUGCGGGUUGGUGUCCCGUACAGAACG [A21C U28A C55G A57U G67A], the yeast fitness was ≤ 0.5.
For GUUCCGUUGGCGUAAUGGUAGCGCGUCUCCCUCCUGAGGAGAAGACUGCGGGAUCGUGUCCCGUUCGGAACG [A21G A36G U53A A57U A65U], the yeast fitness was ≤ 0.5.
GUUCCGUUGGCGUAAUGGUACCGCGUCUCCCUCCUAAGGAGAAGACUGCGGGUCCGAGUCCCGUACGGAACG [A21C U54C] showed a yeast fitness of 0.845.
For GUUCCGUUGGCGUAAUGGUACCGCGUCUCCCUCCUAAGGAGAAGACUGCGGGUACGAGUCCCGUACGGAACG [A21C U54A], the yeast fitness was 0.552.
Variant GUUCCGUUGGCGUAAUGGUACCGCGUCUCCCCCCUAAGGAGAAGACUGCGGGUUCGAGUCCCGAACGGAACG [A21C U32C U64A] has a yeast fitness of 0.664.
For GUUCCGUUGGCGUAAUGGUAGCGCGUCUCCCUCCUAAGGAGUAGACUGCGGGUUCGAGUCCCGUACGGAACG [A21G A42U], the yeast fitness was 0.839.
In the case of GUUCCGUUGGCGUAAUGGUAGCGCGUCUCCCUCCUAAGGAGCAGACUGCGGGUUCGAGUCCCGUACGGAACG [A21G A42C], the yeast fitness is reported as 0.96.
In the case of GUUCCGUUGGCGUAAUGGUAGCGCGUCUCCCUCCUGAGGAGUAGACUGCGGGUUCGGGUCCCGUACGGAACG [A21G A36G A42U A57G], the yeast fitness is reported as ≤ 0.5.
In the case of GUUCCGUUGGCGUAAUGGUAGCGCGUCUCCCUCCUAAGGAGACGACUGCGGGUUCGAGUGCCGUACGCAACG [A21G A43C C60G G68C], the yeast fitness is reported as ≤ 0.5.
Work on GUUCCGUUGGCGUAAUGGUACCGCGUCUCCCCCCUAAGGAGAAGAGUGGGGGUUCGAGUCCCGUACGGAACG [A21C U32C C46G C49G] yielded a yeast fitness of 0.529.
GUUCCGUUGGCGUAAUGGUAGCGCGUCUCCCUCCUAAGGCGUAGAUUGUGAGUUCGAGUCCCGUACGGCACG [A21G A40C A42U C46U C49U G51A A69C] gave a yeast fitness of 0.596.
GUUCCGUUGGCGUAAUGGUAGCGCGUCUCCCUCCUAAGGUGAAGACUGCGGCUUAGAGUCCCGUAGGGAACG [A21G A40U G52C C55A C66G] gave a yeast fitness of 0.539.
For GUUCCGUUGGCGUAAUGGUAGCGCGUCUCCCUCCUUAGGAGAAGUCUGUGGGUUCGAGUCCCGAACGGAUCG [A21G A36U A45U C49U U64A A70U], the yeast fitness was ≤ 0.5.
Work on GUUCCGUUGGCGUAAUGGUACCGCGGCUCCCUCUUAAGGGGAAGACUGCGAGUUCGAGUCCCGUACGGAACG [A21C U26G C34U A40G G51A] yielded a yeast fitness of 0.529.
